Assay results: ChEMBL document CHEMBL4610117 (J Med Chem, 2020)
The source made the active and inactive calls. No cut-off for these calls is given here.

How the values were obtained:
[1] = Clearance in rat liver microsomes at 1 uM measured after 2 to 60 mins in presence of NADP by LC-MS/MS analysis; format: ADME, Microsome
[2] = molecular target: Serine/threonine-protein kinase ATR (Homo sapiens, UniProt Q13535); test: In vivo inhibition of ATR in human SUDHL8 cells harboring ATM K1964E mutant xenografted CB-17 mouse assessed as change in pH2AX level at 50 mg/kg, po bid dosed every 3 days followed by 4 days interval; format: functional, organism-based
[3] = Apparent half life in Wistar rat at 0.3 to 0.5 mg/kg, iv administered as bolus dose by LC-MS/MS analysis; format: ADME, organism-based; conditions: in vivo, read-out: t1/2(app) (converted)
[4] = Maximum oral bioavailability in mouse liver microsomes based well stirred liver model at 1 uM measured after 2 to 60 mins in presence of NADP by LC-MS/MS analysis; format: ADME, Microsome; conditions: read-out: Fmax
[5] = Apparent half life in NMRI mouse at 0.3 to 0.5 mg/kg, iv administered as bolus dose by LC-MS/MS analysis; format: ADME, organism-based; conditions: in vivo
[6] = Clearance in NMRI mouse at 0.3 to 0.5 mg/kg, iv administered as bolus dose by LC-MS/MS analysis; format: ADME, organism-based; conditions: in vivo
[7] = Protein binding in rat plasma assessed as unbound fraction at 3 uM measured after 7 hrs by LC-MS/MS analysis; format: ADME, cell-free
[8] = Oral bioavailability in Wistar rat at 0.6 to 1 mg/kg by LC-MS/MS analysis; format: ADME, organism-based; conditions: in vivo
[9] = Maximum oral bioavailability in dog liver microsomes based well stirred liver model at 1 uM measured after 2 to 60 mins in presence of NADP by LC-MS/MS analysis; format: ADME, Canis lupus familiaris, Microsome; conditions: read-out: Fmax
[10] = Inhibition of PI3K/AKT/mTOR signaling pathway in human MCF7 cells assessed as reduction in AKT phosphorylation at Ser473 residues measured after 30 mins by HTRF assay; conditions: MCF7, 0.5 h
[11] = Apparent half life in Beagle dog at 0.3 to 0.5 mg/kg, iv administered as bolus dose by LC-MS/MS analysis; format: ADME, organism-based, Canis lupus familiaris; conditions: in vivo, read-out: t1/2(app) (converted)
SU-DHL-8 [12] = test: Antitumor activity against human SUDHL8 cells harboring ATM K1964E mutant xenografted in CB-17 mouse assessed as tumor growth at 50 mg/kg, po bid dosed every 3 days followed by 4 days interval relative to control; format: functional
Procedure, shortened: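 SU-DHL-8 (ATM K1964E) GCB-DLBCL cell line-derived xenograft in female C.B-17 SCID mice, n = 9/group. Oral dosing at 50 mg/kg b.i.d. on an intermittent schedule of 3 days on/4 days off. Treatment-to-control (T/C) ratio versus vehicle.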

SUM149PT = test: Antitumor activity against human SUM149 cells xenografted in nude mouse assessed as tumor growth at 20 mg/kg, po bid dosed every 3 days followed by 4 days interval in presence of olaparib relative to control; format: functional
Procedure, shortened: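 SUM149 human TNBC xenograft in nude mice, n = 10/group. Oral 20 mg/kg b.i.d., 3 days on/4 days off, combined with olaparib 50 mg/kg q.d. i.p. T/C ratio versus vehicle and the monotherapies; body weight loss was monitored.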

[13] = Toxicity in NOD/SCID mouse xenografted with human CR5038 cells assessed as body weight loss at 20 mg/kg, po qd dosed every 2 days followed by 5 days interval measured on day 11 to 14 and 28 to 31 in presence of carboplatin relative to control; format: organism-based; conditions: in vivo
SU-DHL-8 [14] = test: Antiproliferative activity against human SUDHL8 cells assessed as reduction in cell viability measured after 4 days by celltiter-glo luminescent assay; format: functional, cell-based; conditions: SU-DHL-8, 96 h
[15] = molecular target: DNA-dependent protein kinase catalytic subunit (Homo sapiens, UniProt P78527); test: Inhibition of DNA-PK (unknown origin)
[16] = Clearance in Wistar rat at 0.3 to 0.5 mg/kg, iv administered as bolus dose by LC-MS/MS analysis; format: ADME, organism-based; conditions: in vivo
[17] = molecular target: T1, Cyclin-G-associated kinase (Homo sapiens, UniProt O14976); test: Binding affinity to wild-type human partial length GAK (G13 to Y338 residues) expressed in bacterial expression system by Kinomescan method
T1 sequence (O14976 whole entry): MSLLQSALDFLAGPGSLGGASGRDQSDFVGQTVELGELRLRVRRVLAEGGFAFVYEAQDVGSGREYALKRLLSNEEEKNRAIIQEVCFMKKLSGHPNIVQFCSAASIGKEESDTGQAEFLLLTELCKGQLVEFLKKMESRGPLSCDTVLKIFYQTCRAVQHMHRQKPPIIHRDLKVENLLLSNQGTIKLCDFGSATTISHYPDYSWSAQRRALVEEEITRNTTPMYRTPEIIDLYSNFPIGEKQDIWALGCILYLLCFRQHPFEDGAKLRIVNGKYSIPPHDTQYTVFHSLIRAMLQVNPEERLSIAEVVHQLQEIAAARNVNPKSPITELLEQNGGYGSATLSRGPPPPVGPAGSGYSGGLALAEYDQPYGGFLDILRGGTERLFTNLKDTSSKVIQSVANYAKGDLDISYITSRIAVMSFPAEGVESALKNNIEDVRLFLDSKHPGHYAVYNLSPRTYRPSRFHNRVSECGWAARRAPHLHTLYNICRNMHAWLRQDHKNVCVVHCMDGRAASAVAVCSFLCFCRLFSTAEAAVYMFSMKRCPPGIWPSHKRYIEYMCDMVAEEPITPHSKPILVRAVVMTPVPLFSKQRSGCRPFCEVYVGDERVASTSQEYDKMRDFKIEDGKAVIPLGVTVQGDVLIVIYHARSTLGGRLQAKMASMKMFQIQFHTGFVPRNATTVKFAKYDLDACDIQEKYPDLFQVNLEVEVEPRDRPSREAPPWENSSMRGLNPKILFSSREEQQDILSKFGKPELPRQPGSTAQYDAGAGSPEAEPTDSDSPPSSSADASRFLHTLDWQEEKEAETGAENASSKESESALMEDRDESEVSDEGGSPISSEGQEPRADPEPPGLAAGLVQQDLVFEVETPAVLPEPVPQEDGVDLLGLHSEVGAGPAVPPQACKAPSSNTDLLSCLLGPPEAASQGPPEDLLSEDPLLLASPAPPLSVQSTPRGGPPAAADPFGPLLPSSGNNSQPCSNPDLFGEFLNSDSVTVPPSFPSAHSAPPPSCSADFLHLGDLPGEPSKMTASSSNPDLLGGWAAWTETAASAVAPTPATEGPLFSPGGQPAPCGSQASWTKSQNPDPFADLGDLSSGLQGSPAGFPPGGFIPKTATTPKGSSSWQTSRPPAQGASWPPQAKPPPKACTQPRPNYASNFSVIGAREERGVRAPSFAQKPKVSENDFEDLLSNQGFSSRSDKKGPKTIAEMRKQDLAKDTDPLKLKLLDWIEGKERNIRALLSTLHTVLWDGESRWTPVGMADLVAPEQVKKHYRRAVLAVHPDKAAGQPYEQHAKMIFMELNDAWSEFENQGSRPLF

[18] = Toxicity in nude mouse xenografted with human SUM149 cells assessed as body weight loss at 20 mg/kg, po bid dosed every 3 days followed by 4 days interval in presence of olaparib relative to control; format: organism-based, SUM149PT; conditions: in vivo

Sequence of DNA-dependent protein kinase catalytic subunit (P78527 whole entry): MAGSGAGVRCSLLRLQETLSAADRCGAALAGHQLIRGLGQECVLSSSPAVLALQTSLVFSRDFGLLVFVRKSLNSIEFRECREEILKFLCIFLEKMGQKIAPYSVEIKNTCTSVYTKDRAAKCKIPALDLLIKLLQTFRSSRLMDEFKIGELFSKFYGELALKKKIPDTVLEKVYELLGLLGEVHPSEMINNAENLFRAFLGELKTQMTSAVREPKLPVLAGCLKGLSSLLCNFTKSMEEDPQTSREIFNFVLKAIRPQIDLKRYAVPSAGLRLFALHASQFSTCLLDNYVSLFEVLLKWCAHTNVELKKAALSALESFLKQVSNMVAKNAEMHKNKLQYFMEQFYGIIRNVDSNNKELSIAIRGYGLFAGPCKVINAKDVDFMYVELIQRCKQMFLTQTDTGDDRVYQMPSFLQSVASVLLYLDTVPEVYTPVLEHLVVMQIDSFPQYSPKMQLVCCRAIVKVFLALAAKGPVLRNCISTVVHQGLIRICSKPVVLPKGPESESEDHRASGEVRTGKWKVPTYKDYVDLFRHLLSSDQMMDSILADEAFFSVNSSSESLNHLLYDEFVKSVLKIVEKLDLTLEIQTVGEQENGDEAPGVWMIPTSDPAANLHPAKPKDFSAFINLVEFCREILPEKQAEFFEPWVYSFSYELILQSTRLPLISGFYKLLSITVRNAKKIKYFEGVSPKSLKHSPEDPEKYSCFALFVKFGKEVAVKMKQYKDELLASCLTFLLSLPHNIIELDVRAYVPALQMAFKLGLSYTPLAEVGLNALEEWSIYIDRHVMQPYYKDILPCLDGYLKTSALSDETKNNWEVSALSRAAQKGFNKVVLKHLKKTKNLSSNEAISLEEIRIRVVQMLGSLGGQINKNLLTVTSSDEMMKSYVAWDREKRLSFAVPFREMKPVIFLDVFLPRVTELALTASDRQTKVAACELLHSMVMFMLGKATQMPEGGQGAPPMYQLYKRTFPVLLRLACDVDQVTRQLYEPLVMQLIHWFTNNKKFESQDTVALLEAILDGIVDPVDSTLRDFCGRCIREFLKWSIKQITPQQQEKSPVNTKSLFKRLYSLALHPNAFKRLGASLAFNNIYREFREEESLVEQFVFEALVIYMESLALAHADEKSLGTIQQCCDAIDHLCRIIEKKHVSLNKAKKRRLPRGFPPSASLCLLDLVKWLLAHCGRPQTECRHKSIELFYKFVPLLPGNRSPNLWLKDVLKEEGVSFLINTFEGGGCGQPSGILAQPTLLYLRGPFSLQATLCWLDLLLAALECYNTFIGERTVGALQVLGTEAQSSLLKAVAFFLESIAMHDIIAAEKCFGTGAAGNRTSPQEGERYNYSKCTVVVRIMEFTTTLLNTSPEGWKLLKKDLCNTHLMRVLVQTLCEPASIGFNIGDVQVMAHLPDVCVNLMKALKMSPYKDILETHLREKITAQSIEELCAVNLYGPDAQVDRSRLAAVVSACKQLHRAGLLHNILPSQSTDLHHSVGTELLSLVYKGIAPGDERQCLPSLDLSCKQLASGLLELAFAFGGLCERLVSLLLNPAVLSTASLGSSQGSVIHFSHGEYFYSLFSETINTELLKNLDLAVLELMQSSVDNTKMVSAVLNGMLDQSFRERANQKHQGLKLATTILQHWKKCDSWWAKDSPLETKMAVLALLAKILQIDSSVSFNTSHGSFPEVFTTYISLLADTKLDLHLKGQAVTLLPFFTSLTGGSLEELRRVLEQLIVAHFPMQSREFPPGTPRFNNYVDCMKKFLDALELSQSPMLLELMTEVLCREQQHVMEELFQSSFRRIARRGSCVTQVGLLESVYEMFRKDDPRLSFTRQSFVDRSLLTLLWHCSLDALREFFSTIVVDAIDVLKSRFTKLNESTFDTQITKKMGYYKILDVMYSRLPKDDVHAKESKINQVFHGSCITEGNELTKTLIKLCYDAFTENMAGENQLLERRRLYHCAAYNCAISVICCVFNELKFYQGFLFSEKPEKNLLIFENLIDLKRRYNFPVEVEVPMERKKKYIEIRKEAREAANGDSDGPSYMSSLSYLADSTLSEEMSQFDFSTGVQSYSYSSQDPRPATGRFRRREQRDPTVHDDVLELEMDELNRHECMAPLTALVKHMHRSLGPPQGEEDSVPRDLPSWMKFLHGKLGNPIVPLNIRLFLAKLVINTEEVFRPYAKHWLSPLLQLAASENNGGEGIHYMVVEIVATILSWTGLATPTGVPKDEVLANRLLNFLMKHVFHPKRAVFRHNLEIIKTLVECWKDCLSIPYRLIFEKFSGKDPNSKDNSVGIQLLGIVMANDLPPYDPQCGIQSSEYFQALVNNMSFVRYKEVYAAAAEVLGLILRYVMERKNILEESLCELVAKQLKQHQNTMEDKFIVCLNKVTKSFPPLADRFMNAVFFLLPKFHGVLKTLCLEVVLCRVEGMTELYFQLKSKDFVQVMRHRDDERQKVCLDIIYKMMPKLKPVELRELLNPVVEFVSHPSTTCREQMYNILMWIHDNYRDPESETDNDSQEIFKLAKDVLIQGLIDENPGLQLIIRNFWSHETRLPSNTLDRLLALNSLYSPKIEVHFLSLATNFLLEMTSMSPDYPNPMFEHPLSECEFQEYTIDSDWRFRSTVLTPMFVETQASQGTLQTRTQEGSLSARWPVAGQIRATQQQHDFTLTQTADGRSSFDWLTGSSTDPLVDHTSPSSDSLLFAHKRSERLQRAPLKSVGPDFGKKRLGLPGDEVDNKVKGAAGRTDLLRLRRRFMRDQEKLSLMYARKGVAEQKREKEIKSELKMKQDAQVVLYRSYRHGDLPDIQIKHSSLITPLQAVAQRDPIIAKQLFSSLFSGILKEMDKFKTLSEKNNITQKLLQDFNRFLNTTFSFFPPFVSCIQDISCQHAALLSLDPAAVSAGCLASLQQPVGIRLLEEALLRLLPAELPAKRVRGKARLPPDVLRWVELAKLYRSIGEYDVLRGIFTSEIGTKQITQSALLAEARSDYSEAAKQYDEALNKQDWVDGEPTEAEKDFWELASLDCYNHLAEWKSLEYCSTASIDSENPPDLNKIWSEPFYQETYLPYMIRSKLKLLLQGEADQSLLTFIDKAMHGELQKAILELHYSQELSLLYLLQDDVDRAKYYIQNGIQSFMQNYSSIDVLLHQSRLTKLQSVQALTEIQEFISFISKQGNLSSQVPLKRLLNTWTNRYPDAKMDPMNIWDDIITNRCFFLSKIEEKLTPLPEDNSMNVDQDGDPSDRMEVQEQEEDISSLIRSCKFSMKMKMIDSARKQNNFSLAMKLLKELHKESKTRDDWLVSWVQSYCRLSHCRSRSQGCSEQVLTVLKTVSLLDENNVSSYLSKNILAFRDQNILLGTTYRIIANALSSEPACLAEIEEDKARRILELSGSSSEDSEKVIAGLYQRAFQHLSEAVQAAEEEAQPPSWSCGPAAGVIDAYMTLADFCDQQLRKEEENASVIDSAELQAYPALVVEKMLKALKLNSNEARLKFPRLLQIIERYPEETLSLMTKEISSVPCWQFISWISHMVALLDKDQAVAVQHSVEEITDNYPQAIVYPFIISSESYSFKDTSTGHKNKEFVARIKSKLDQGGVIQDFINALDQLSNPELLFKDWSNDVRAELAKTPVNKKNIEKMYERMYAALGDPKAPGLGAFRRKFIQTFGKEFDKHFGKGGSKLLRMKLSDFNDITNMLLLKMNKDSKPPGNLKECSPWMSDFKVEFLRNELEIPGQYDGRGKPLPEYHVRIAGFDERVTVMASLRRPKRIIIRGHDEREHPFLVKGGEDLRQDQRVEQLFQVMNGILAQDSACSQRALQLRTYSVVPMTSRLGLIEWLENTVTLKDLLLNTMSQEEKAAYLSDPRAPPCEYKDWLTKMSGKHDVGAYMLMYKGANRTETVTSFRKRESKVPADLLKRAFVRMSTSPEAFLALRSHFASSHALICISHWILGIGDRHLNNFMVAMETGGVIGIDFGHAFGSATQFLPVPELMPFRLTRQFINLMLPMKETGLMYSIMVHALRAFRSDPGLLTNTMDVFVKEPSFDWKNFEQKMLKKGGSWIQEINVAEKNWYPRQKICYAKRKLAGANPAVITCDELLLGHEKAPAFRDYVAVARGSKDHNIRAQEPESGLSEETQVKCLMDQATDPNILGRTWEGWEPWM

Q: For C[C@@H]1COCCN1c1cc(-c2ccnn2C)c2ccnc(-c3ccn[nH]3)c2n1 [ELIMUSERTIB], which CLH [1] is on record?
A: 8.67 mL/min/kg

Q: What about the inhibition [2] of the same compound?
A: Active

Q: And the half-life [3]?
A: 1.3 h

Q: What about the Fh at 1 µM [4] of the same compound?
A: 44%

Q: What about the “t1/2(app)” value [5] of the same compound?
A: 0.17 h

Q: And the CL [6]?
A: 58.3 mL/min/kg

Q: And the fraction unbound at 7 h, 3 µM [7]?
A: 0.17

Q: What about the bioavailability [8] of the same compound?
A: 87%

Q: And the Fh at 1 µM [9]?
A: 54%

Q: And the IC50 [10]?
A: 35 nM

Q: And the half-life [11]?
A: 1 h

Q: And the T/C (SU-DHL-8 [12])?
A: -0.03

Q: And the T/C (SUM149PT)?
A: -0.06

Q: And the Activity [13]?
A: 11 to 15%

Q: What about the IC50 (SU-DHL-8 [14]) of the same compound?
A: 9 nM

Q: What about the IC50 [15] of the same compound?
A: 332 nM

Q: What about the clearance [16] of the same compound?
A: 20 mL/min/kg

Q: What about the Kd [17] of the same compound?
A: 580 nM

Q: What about the Activity [18] of the same compound?
A: < 10%
